Source: PubChem
GPR7 antagonist: GPR7 receptor antagonists, primary screen, cell-based, fluorescence, single concentration | AID 1861, 2009 | Neuropeptides B/W receptor type 1 (Homo sapiens), P48145 | inhibition, % at 4.4 µM | actives 1.1% (n = 290,000) | GPR7-expressing cells, fluorescence antagonist assay; in the data active means inhibition above about 16%, passing the limit was not always enough;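 further: cells stimulated with the agonist NPW; 0% = agonist with vehicle and 100% = vehicle without agonist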
LANA-H2A inh: blockers of LANA interaction with H2A/H2B – biochemical, FP readout, HTS, primary screen. AID 2629, 2010. actives 0.6% (n = 320,000). inhibition, % (concentration not given with the values). cell-free LANA-H2A/H2B peptide, fluorescence polarization; in the data active means inhibition mostly above about 10%, no sharp cut-off; inactive means mostly below about 6.7%
TRPN1 ag: zebrafish TRPN1 channel agonists, primary screen, cell-based, HEK293, calcium fluorescence; activation, % at 3 µM; AID 1424, 2008; actives 0.18% (n = 220,000); HEK293 zebrafish TRPN1-YFP, Fluo-8 calcium fluorescence; 100% = response to 87 µM carbachol;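 active means activation above its plate's cutoff, the mean activation of test wells on that plate plus 3 SD, cut at about 19% in these data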;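 further: 0% = DMSO alone and 100% = 87 µM carbachol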
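Material – zebrafish TRPN1-YFP in HEK293 cells · Doses – 3 µM single point · Schedule – dye 1 h 37 °C plus 30 min RT · Signal – Fluo-8 calcium fluorescence, excitation 470-495 nm, emission 515-575 nm · Read-out – % activation versus carbachol response · Control set – carbachol high, DMSO low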
TRPML3 agonist: human TRPML3 channel agonists, primary screen, cell-based, HEK293 TRPML3-YFP, Fluo-8 calcium fluorescence, 3 µM; Mucolipin-3 (Homo sapiens), Q8TDD5; 100% = the carbachol control signal; activation, % at 3 µM; actives 0.29% (n = 220,000); AID 1448, 2008;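 active means activation above its plate's cutoff, the mean activation of the plate's test wells plus 3 SD, cut at about 12% in these data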;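 further: 0% = DMSO only wells and 100% = carbachol wells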
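Material: TRPML3-YFP stable HEK293 cells | Dosing: One concentration, 3 µM nominal, 0.3% DMSO | Timing: 125 s total fluorescence read per well | Technique: Fluo-8 calcium dye fluorescence, ex 470-495, em 515-575 nm | Measure: Percent activation from peak-to-basal fluorescence ratio, scaled between DMSO and carbachol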
TAAR1 ag: human TAAR1 agonists, primary screen, Fluo-8 calcium fluorescence, CHO RD-HGA16 cells; AID 624467, 2012; activation, % at 3 µM; Trace amine-associated receptor 1 (Homo sapiens), Q96RJ0; vehicle wells 0%, saturating PEA agonist 100%; actives 0.99% (n = 360,000);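 active means activation above the mean activation of all test compounds in the run plus 3 SD, cut at about 38% in these data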
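Test system: RD-HGA16 (CHO) cells co-expressing Gα16 and hTAAR1 / Benchmarks: DMSO vehicle as 0%, PEA at EC100 as 100% / Repeats: no replicates (n 1) / Measure: % activation from peak over basal fluorescence ratio, DMSO-to-PEA scaled / Timing: 17-24 h plating, Fluo-8 75 min 37 °C, 30 min RT / Technique: kinetic Fluo-8 calcium fluorescence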
TAAR1 antagonist: human TAAR1 antagonists, primary screen, Fluo-8 calcium fluorescence, CHO RD-HGA16 cells; Trace amine-associated receptor 1 (Homo sapiens), Q96RJ0; antagonist; inhibition, % at 3 µM; actives 1.5% (n = 360,000);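 active means inhibition above a per-plate cutoff, the mean inhibition of test compounds on that plate plus 3 SD, cut at about 49% in these data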;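 further: 0% = DMSO plus EC80 beta-PEA response and 100% = DMSO alone without agonist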
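Assay system: CHO-derived RD-HGA16 cells stably expressing human TAAR1 plus Gα16. Timing: 140 s kinetic read after compound, 140 s after agonist. Technique: kinetic Fluo-8 calcium fluorescence measurement. Measure: % inhibition of agonist calcium response.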
* hit, by the source's call. Rows were chosen to be rich in hits. Some 3.4% of all compounds tested hit in one or more screens of this group.

Screening Cc1ccc(S(=O)(=O)N2CCN(c3nc(C)nc4sc(C)c(C)c34)CC2)cc1 returned GPR7 antagonist 14*, TRPN1 ag 1 and TRPML3 agonist 1.
O=C(CSc1ccc([N+](=O)[O-])cn1)Nc1nccs1 was read as GPR7 antagonist -5, LANA-H2A inh 5, TAAR1 ag 1 and TAAR1 antagonist -26.
CN(c1ccccc1)S(=O)(=O)c1ccc(C(=O)NCC(c2ccco2)N2CCCCC2)cc1 (stereo not given) was read as LANA-H2A inh 39*, TAAR1 ag 4 and TAAR1 antagonist -17.
`CN(C)c1ccc(P(=O)(COc2ccc([N+](=O)[O-])cc2)c2ccc(N(C)C)cc2)cc1` gave GPR7 antagonist 20*, LANA-H2A inh -2, TRPN1 ag 0, TRPML3 agonist 0, TAAR1 ag 0 and TAAR1 antagonist -13.
Screening COc1cc(/C=C/C(=O)OCC(=O)Nc2c(C)n(C)n(-c3ccccc3)c2=O)cc(OC)c1OC returned TAAR1 ag 0 and TAAR1 antagonist 15.
CC1CCCCC1NC(=O)CN1CCC(NC(=O)C(C)(C)C)CC1 (stereo not given) was read as TAAR1 ag 1 and TAAR1 antagonist -1.
For COc1ccc(NC(=O)/C(Cl)=C(/Cl)S(=O)(=O)Cc2ccc(C)cc2)cn1 the results were GPR7 antagonist 24*, TRPN1 ag -1 and TRPML3 agonist 1.
`C=CC[C@H](CC(=O)N[C@H](CO)Cc1ccccc1)C(=O)N[C@@H](COC(=O)[C@H](CC=C)CC(=O)OC(C)(C)C)Cc1c[nH]c2ccccc12` gave LANA-H2A inh -2, TAAR1 ag 11 and TAAR1 antagonist 60*.
For CCCCN1C[C@H](CSC)[C@@H](CC(=O)Nc2ccc(OC)cc2)C1=O the results were TAAR1 ag 5 and TAAR1 antagonist -5.
For CC(=O)c1ccc(Nc2nc(C(N)C3CCCCC3)cs2)cc1 (stereo not given) the results were TAAR1 ag 4 and TAAR1 antagonist -21.
Screening CC(=O)Nc1ccc(NC(=O)C(C)Sc2nc3ccccc3c(=O)n2CC2CCCO2)cc1 (stereo not given) returned LANA-H2A inh -3, TAAR1 ag 3 and TAAR1 antagonist -21.
Screening COCc1[nH]nc2c1C(c1cccc(C(F)(F)F)c1)N(c1ccc(OC)cc1)C2=O (stereo not given) returned TAAR1 ag 1 and TAAR1 antagonist -15.
Screening Cc1cccc(N(CC(=O)NC2CCCC2)C(=O)c2nsc(Cl)c2Cl)c1C returned GPR7 antagonist -8, LANA-H2A inh 0, TRPN1 ag -2, TRPML3 agonist 3, TAAR1 ag 4 and TAAR1 antagonist 1.
For O=C(NC1CCCCC1)NC1(C(=O)N2CCN3CCCC3C2)CCCCC1 (stereo not given) the results were GPR7 antagonist -13, LANA-H2A inh 29*, TRPN1 ag -2, TRPML3 agonist 0, TAAR1 ag 3 and TAAR1 antagonist 2.
Screening O=C(c1cc(-c2ccc(Cl)cc2)on1)N1CCc2ccccc2C1 returned GPR7 antagonist -6, LANA-H2A inh 1, TAAR1 ag 39* and TAAR1 antagonist 3.
CCOc1ccc(NC(=O)C23CC4CC(C2)CC(c2ccccc2)(C4)C3)cc1 was read as GPR7 antagonist -7, LANA-H2A inh 14*, TRPN1 ag 0, TRPML3 agonist 0, TAAR1 ag 0 and TAAR1 antagonist 3.
For CC(=O)Nc1ccc(Nc2cc(C)nc3c(-c4ccccc4)cnn23)cc1 the results were GPR7 antagonist -3, LANA-H2A inh 1, TRPN1 ag 7, TRPML3 agonist 2, TAAR1 ag 41* and TAAR1 antagonist 49*.
Screening S=C(NCCCCN(Cc1ccc(Cl)cc1)c1ccc(Br)cn1)NCCCc1cnc[nH]1 returned TAAR1 ag 38* and TAAR1 antagonist 31.
`COc1cc(-c2coc3c(C(=O)NCc4ccc(N(C)C)cc4)cccc23)ccc1O` gave TAAR1 ag 0 and TAAR1 antagonist 20.
For COc1ccc(C(=O)OCC(=O)Nc2sccc2C(N)=O)cc1[N+](=O)[O-] the results were LANA-H2A inh 2, TAAR1 ag 29 and TAAR1 antagonist 55*.
O=C(NCC(c1ccco1)N1CCc2ccccc2C1)c1cccc(Br)c1 (stereo not given) was read as LANA-H2A inh 1, TAAR1 ag 38* and TAAR1 antagonist -1.
COCC1CCN(C(=O)c2cc(COc3ccccc3SC)on2)C1 (stereo not given) was read as GPR7 antagonist -19, LANA-H2A inh -2, TAAR1 ag 1 and TAAR1 antagonist -30.
For COc1ccc(OC)c(NC(=O)Cn2cccc2)c1 the results were GPR7 antagonist -10, LANA-H2A inh 17*, TRPN1 ag 1 and TRPML3 agonist 0.
CC(C)(C)N(NC(=O)c1ccccc1)C(=O)c1ccc(C(=O)N(NC(=O)c2ccccc2)C(C)(C)C)cc1 was read as GPR7 antagonist -10, LANA-H2A inh 1, TRPN1 ag 0, TRPML3 agonist 1, TAAR1 ag 4 and TAAR1 antagonist -12.
`COc1cc(OC)c(-c2c3cc(O)c(=O)cc-3oc3cc(O)c(O)cc23)cc1OC` gave GPR7 antagonist -4, LANA-H2A inh -175, TRPN1 ag 291*, TRPML3 agonist 206*, TAAR1 ag 367* and TAAR1 antagonist 71*.
Screening COc1ccc(COc2cc(-c3cccc(OC)c3)nc3ccc(NC(=O)c4ccccc4)cc23)cc1 returned GPR7 antagonist 8, LANA-H2A inh 4, TRPN1 ag 1, TRPML3 agonist 1, TAAR1 ag 8 and TAAR1 antagonist 53*.
For COc1ccc(C(=O)N2CCOC2CNC(=O)C(=O)NCc2ccco2)cc1 (stereo not given) the results were GPR7 antagonist -18, LANA-H2A inh active, TRPN1 ag 0, TRPML3 agonist 1, TAAR1 ag 0 and TAAR1 antagonist -9.
`Cc1cc(C)cc(NC(=O)c2cccc(N3C(=O)C4C5C=CC(C5)C4C3=O)c2)c1` (stereo not given) gave GPR7 antagonist -10, TAAR1 ag 0 and TAAR1 antagonist -23.
`CCOc1ccc(C(=O)NCc2ccco2)cc1Cl` gave GPR7 antagonist -2, LANA-H2A inh 3, TAAR1 ag -1 and TAAR1 antagonist 7.
For CCOC(=O)N(C)[C@H]1C[C@H]2c3cc(-c4ccccc4C)ccc3CCN2C[C@H]1[C@H](C)O the results were TAAR1 ag 3 and TAAR1 antagonist -2.
